# Screening data from PubChem.
# An excerpt weighted towards active compounds, which were near 3.2% of everything screened.
# DAGLB inhibitor = blocks human DAGLB lipase activity | HEK293T DAGLB membrane lysate, EnzChek fluorogenic substrate | inhibition, % at 5.17 µM | 340,000 compounds, 0.059% hits | AID 504411; in the data active means inhibition above about 34%;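 further: 0% = enzyme with vehicle and 100% = wells lacking enzyme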
# Target sequence (Q8NCG7 whole entry, looked up): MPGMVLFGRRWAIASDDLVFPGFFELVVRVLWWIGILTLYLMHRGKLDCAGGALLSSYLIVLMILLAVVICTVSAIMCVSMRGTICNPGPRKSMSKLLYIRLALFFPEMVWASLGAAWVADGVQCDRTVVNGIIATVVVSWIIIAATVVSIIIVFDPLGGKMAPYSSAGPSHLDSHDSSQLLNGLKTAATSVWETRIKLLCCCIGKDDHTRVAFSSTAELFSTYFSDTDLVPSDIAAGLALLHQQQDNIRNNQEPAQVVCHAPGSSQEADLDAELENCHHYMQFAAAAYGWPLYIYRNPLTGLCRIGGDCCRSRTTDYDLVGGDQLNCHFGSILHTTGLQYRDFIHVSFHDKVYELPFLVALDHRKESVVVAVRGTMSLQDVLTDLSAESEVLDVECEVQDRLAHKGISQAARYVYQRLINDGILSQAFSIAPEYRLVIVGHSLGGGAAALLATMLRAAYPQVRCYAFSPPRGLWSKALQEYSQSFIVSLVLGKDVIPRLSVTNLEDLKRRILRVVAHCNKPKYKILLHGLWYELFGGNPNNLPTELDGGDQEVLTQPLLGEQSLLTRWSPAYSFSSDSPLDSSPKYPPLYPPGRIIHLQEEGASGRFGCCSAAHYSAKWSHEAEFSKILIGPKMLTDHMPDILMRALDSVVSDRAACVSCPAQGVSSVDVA
# mABHD4 FP = inhibits mouse alpha/beta hydrolase domain 4. Q8VD66. purified mABHD4, FP-Rh probe fluorescence polarization. inhibition, % at 8.92 µM. 370,000 compounds, 0.54% hits;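 active means inhibition exceeding the mean over every tested compound plus 3 SD, cut at about 30% in these data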;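 further: 0% = plate median of compound wells and 100% = S159A mutant with DMSO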
#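 Test system: mABHD4 protein | Buffer or medium: HEPES pH 7.0 buffer, 150 mM NaCl, 0.01% Pluronic F-127 | Probe or stimulus: FP-Rh fluorescent activity-based probe, added after compound pre-incubation | Timing: Pre-incubation 45 min, probe exposure 60 min, at 25 °C | Technique: Fluorescence polarization, excitation 525 nm, emission 598 nm, BODIPY TMR filters | Repeats: Single well per compound (singlicate)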
# LEDGF integ inh = blocks HIV-1 LEDGF/p75-dependent DNA integration | AID 743269 | 370,000 compounds, 0.64% hits | inhibition, % at 3.7 µM | TR-FRET IN-LEDGF/p75 DNA integration, Eu/Cy5;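 active means inhibition above the screen-wide mean plus 3 SD, cut at about 13% in these data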;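 further: signal is the Cy5 over europium emission ratio at 671 and 618 nm; 0% = plate median of compound wells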
# HTRA1 inhibitor = blocks human HTRA1 serine peptidase. Q92743. recombinant HTRA1, FP-rhodamine activity-based probe, fluorescence polarization. inhibition, % at 5.96 µM. 340,000 compounds, 0.5% hits. AID 504803; in the data active means inhibition above about 36%;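 further: 0% = enzyme with DMSO and 100% = wells lacking enzyme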
# rCAG RNA binder = binds r(CAG) RNA repeats; r(CAG) RNA repeat, TO-PRO-1 dye displacement fluorescence; inhibition, % at 3 µM; 370,000 compounds, 1.3% hits; AID 651821;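 active means inhibition above the plate cutoff, the mean of all test compounds on that plate plus 3 SD, cut at about 35% in these data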;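 further: 0% = DMSO alone and 100% = 100 µM mitoxantrone as full dye displacement; higher means more dye released from RNA so lower well fluorescence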
# PRMT1 FP inh = inhibitors of human PRMT1; Q99873; recombinant PRMT1, activity-based probe fluorescence polarization; inhibition, % at 2.79 µM; 370,000 compounds, 1.3% hits;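 active means inhibition above about 21% made by adding two undisclosed values, limit read from the data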
# HTRA1 conf = HTRA1 (human) inhibition, confirmation; AID 540248; inhibition, % at 5.96 µM; 1,600 compounds, 66% hits; recombinant HTRA1, FP-rhodamine activity-based probe, fluorescence polarization; shares compounds with HTRA1 inhibitor;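 active means mean inhibition over three repeats above a set limit taken from the earlier primary screen, cut at about 37% in these data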;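 further: 0% = HTRA1 with DMSO and 100% = wells lacking HTRA1; inhibitors block probe binding so polarization drops and inhibition rises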
# PRMT1 inh conf = PRMT1 (human) inhibition, FP confirmation; inhibition, % at 2.79 µM; AID 687036; 3,300 compounds, 42% hits; recombinant His-PRMT1, activity-based probe fluorescence polarization; shares compounds with PRMT1 FP inh;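 active means mean inhibition across replicates above the hit cutoff derived for the earlier primary screen, cut at about 22% in these data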
# ABHD4 confirm = ABHD4 (mouse) inhibition, FP confirmation. AID 720658. inhibition, % at 8.92 µM. purified mABHD4, FP-Rh probe fluorescence polarization. shares compounds with mABHD4 FP. 1,800 compounds, 55% hits;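 active means mean inhibition across replicates above the hit cutoff set in the primary screen, cut at about 30% in these data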;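 further: 0% = wild-type ABHD4 with DMSO and 100% = catalytically dead S159A mutant with DMSO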
# An asterisk follows results filed as active; i = inactive; . = not tested or not shown; + = active, no number.
SMILES,DAGLB inhibitor,mABHD4 FP,LEDGF integ inh,HTRA1 inhibitor,rCAG RNA binder,PRMT1 FP inh,HTRA1 conf,ABHD4 confirm,others
CC1(C)CC(=O)C(C=Nc2ccc(C(=O)c3ccccc3)cc2N=CC2=C(O)CC(C)(C)CC2=O)=C(O)C1,-8,30*,-6,41*,2,77*,15,8,PRMT1 inh conf=0
O=C(/C=C/c1ccc(O)c(O)c1)NC(=O)c1ccccc1O,3,57*,2,65*,7,13,62*,36*,
Cc1ccc(NC(=S)N2CCC(NC(=O)C3CCCCC3)CC2)cc1C,0,-3,0,-3,-1,-1,.,.,
Cc1ccc(CN2C(=O)N/C(=C\c3ccc(N4CCOCC4)cc3)C2=O)cc1,5,4,2,0,3,-3,.,.,
O=C(O)CCCCCN1C(=O)CCC1=O,0,-2,2,-1,1,1,.,.,
COc1ccc(OC)c(NC(=O)CSc2nncc3ccc(OC)c(OC)c23)c1,2,43*,0,44*,0,55*,2,32*,PRMT1 inh conf=4
O=C(N/N=C/c1cc2c3c(c1O)CCCN3CCC2)c1ccccc1O,11,44*,-6,51*,18,17,58*,22,
C/C(=N\Nc1nc2c(s1)CCCC2)c1ccc(Cl)cc1,-1,32*,-1,54*,8,7,14,50*,
CC(=O)NC(c1ccc(N(C)C)cc1)c1cc(Cl)c2cccnc2c1O (stereo unspecified),13,30*,-4,65*,7,-1,82*,33*,
COc1cc([N+](=O)[O-])c(OC)cc1Nc1ccccc1C(=O)O,.,8,-2,.,6,1,.,.,
O=C1C=C(c2c(O)ccc3ccccc23)c2ccccc2C1=O,0,52*,-2,46*,10,41*,48*,55*,PRMT1 inh conf=40*
O=C(NCSc1ccccc1)c1ccccc1,-3,2,0,4,1,2,.,.,
O=C(NCCCc1ccncc1)C1CCC(=O)N(Cc2ccc(Cl)cc2)C1 (stereo unspecified),1,8,-5,3,-7,-1,.,.,
COc1ccc(-c2cc(C(=O)N/N=C(\C)c3ccco3)c3ccccc3n2)c(OC)c1,-3,-24,-1,-38,14,-4,.,.,
O=[N+]([O-])c1ccc(Sc2cccc[n+]2[O-])c2nonc12,1,26,0,81*,2,88*,101*,.,PRMT1 inh conf=91*
O=c1c(O[C@H]2O[C@@H](CO)[C@H](O)[C@@H](O)[C@@H]2O)c(-c2ccc(O)cc2)oc2cc(O)cc(O)c12,2,-8,-3,13,9,6,.,.,
CCOC(=O)C1CCCN(C(=O)c2ccc(CS(=O)(=O)c3ccc(C)cc3)o2)C1 (stereo unspecified),2,.,.,-3,.,.,.,.,
COc1cc(CNc2ccc(O)cc2)cc(Br)c1OCc1ccccc1,2,52*,10,57*,6,9,16,12,
CC(=O)N1CCN(c2nnc(-c3ccccc3)c3ccccc23)CC1,0,-4,3,8,-2,-3,.,.,
COc1ccc2[nH]c3c(c2c1)CCN1C(=O)C(CC(=O)NCCCn2ccnc2)C[C@H](C(=O)N2CCCCC2)[C@@]31C (stereo partly specified),-2,-6,1,12,0,-2,.,.,
CCCCCCCCCCCCCCCC[n+]1ccc(C(N)=O)cc1,4,41*,4,73*,9,0,76*,88*,
O=c1oc(-c2ccc(O)c(O)c2)cc2cccc(O)c12,9,35*,-4,62*,16,2,68*,34*,
CCCCCCCCCCCCCCCC[n+]1cccc(C(=O)N(CC)CC)c1,4,43*,3,58*,5,-2,65*,48*,
NC(=O)c1ccsc1NC(=O)COC(=O)Cc1ccc(F)cc1,-1,1,-1,-2,5,-1,.,.,
O=C(CS(=O)(=O)c1ccccc1)Nc1ccc(S(=O)(=O)Nc2ncccn2)cc1,-1,8,-5,6,-1,4,.,.,
SMILES,DAGLB inhibitor,mABHD4 FP,LEDGF integ inh,HTRA1 inhibitor,rCAG RNA binder,PRMT1 FP inh,HTRA1 conf,ABHD4 confirm,others
CCCCOc1[nH]c2nc(-c3ccco3)n(Cc3ccco3)c(=N)c2c1C#N,2,45*,19*,42*,16,35*,-5,.,PRMT1 inh conf=32*
CC(C)(C)c1ccc(O)c(N=Cc2cc3c(cc2[N+](=O)[O-])OCO3)c1,0,49*,7,39*,25,7,9,40*,
CCOC(=O)C1Nc2ccc(Br)cc2C2C=CCC12 (stereo unspecified),15,53*,-2,65*,63*,30*,2,52*,PRMT1 inh conf=26*
O=C(c1ccc(Cl)c(S(=O)(=O)N2CCc3ccccc32)c1)N1CCN(c2ccccc2O)CC1,3,3,1,-24,11,1,.,.,
COc1ccc(C2OC34CCCCC3C(C#N)(C#N)C2(C#N)C(=N)O4)cc1 (stereo unspecified),-1,34*,1,36*,-10,14,43*,52*,
NC(=O)NC(=O)C(Nc1ccc(N2CCCCC2)cc1)c1ccccc1 (stereo unspecified),3,40*,8,52*,11,0,10,4,
COc1ccc(OC)c(C=Cc2ccc([N+](=O)[O-])cc2)c1,-8,-7,-4,-9,3,0,.,.,
O=[N+]([O-])c1cc([N+](=O)[O-])c2c(=Nc3ccccc3)n(-c3ccccc3)n(O)c2c1,18,55*,4,42*,33,7,48*,48*,
O=Nc1c(O)c2ccccc2c2ccccc12,6,51*,-2,62*,16,2,78*,58*,
Cc1cccc(N(Cc2cc3ccc(C)cc3[nH]c2=O)C(=O)c2ccco2)c1,2,3,0,-14,-8,4,.,.,
Cc1cccc(N2CCc3c2nc2ccc(Br)cc2c3N)c1,-4,-3,-1,-1,34,4,.,.,
Fc1cccc(Cl)c1C1Nc2cccc3cccc(c23)N1,5,57*,5,50*,26,33*,19,48*,PRMT1 inh conf=27*
CC1(C)CNc2cc(N)ccc2S1,5,38*,13,72*,11,12,13,40*,
COc1ccc(N(C(C)=O)S(=O)(=O)c2cccs2)cc1,-1,-1,1,4,-2,-2,.,.,
O=C(O)c1ccc(CSc2nnnn2-c2ccc(F)cc2)cc1,-2,-2,-5,-1,2,-6,.,.,
CCOC(=O)c1c(C)oc2c1c(CN1CCN(CCO)CC1)c(O)c1ccccc12,0,17,-2,2,8,7,.,.,
